Source: PubChem
Yeast lifespan up = extends the lifespan of yeast. 130,000 tested, 0.68% active. inhibition of the nicotinamide effect, % at 10 µM. S. cerevisiae growth with nicotinamide, OD615; deaD strain in restrictive glucose medium;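 active = inhibition above a set limit, placed 3 SD over the median of all compounds, cut at about 26% in these data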;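 also: 0% = nicotinamide-treated wells and 100% = cells grown without nicotinamide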
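Assay system: engineered S. cerevisiae DeaD replicative-lifespan strain, galactose-grown log-phase cells; medium: restrictive CSMM-D dextrose medium; also added: nicotinamide, 1.5 mM, co-present with compound; schedule: 48 h compound exposure at 30 °C, humidified; detection: absorbance at 615 nm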
sEH act = increases human soluble epoxide hydrolase activity. 91,000 tested, 0.04% active. purified human sEH enzymatic activity, activator screen. P34913. activation, % at 2 µM; in the data active = activation above about 37%
Target sequence (P34913 whole entry, looked up): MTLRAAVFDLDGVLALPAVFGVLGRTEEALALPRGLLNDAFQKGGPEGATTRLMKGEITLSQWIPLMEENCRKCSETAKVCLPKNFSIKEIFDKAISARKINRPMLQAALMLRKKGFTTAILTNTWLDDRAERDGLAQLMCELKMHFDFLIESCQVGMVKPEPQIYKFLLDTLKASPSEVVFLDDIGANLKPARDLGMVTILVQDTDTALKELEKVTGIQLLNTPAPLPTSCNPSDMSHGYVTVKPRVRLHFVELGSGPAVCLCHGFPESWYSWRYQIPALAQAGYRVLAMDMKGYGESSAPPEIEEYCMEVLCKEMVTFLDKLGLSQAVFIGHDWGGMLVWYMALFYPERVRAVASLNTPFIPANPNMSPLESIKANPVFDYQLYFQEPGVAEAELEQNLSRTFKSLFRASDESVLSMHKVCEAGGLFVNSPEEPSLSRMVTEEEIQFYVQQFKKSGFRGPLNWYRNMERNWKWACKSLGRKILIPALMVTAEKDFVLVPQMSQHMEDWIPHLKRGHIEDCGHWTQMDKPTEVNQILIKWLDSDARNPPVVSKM
sEH inhibitor = inhibitors of human soluble epoxide hydrolase; P34913; recombinant human sEH enzymatic activity assay; inhibition, % at 2 µM; 91,000 tested, 0.34% active; AID 707; in the data active = inhibition above about 80%
Yeast growth inh = chemicals that inhibit yeast BB579 growth in restrictive medium (lifespan-shortening candidates); AID 804; 140,000 tested, 0.51% active; S. cerevisiae BB579 growth, OD615, 48 h; inhibition, % at 10 µM;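 active = inhibition above a set limit, 3 SD over the mean compound inhibition, cut at about 44% in these data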
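controls = amphotericin B 10 µg/mL, positive | assay system = DeaD yeast strain BB579 | schedule = 48 h compound exposure at 30 °C after 4 h preincubation | detection = OD615 turbidity measurement | medium = restrictive CSMM-D medium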
Measles CPE = protection of cells from measles virus; Measles virus-infected cells, CPE protection, absorbance; protection (pct of control), % at 4 µM; 140,000 tested, 1.5% active; in the data active = protection mostly above about 24%, no sharp cut-off; inactive = mostly below about 26%
sdo1 growth = compounds rescuing growth of sdo1-depleted yeast, bone marrow failure model. z-score at 10 µM. 140,000 tested, 0.21% active. S. cerevisiae sdo1-depleted JHY4D growth rescue, OD600 30 h; active compounds read high; pdr5 snq2 efflux-pump mutant strain. AID 817;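 active = z-score above 3 at both the 24 hr and the 30 hr optical density reads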;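 also: z-score against mean and SD of all compound wells on the same plate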
Active calls of the source: *; . = not tested or not shown. An excerpt weighted towards active compounds, which were near 3% of everything screened.

SMILES	Yeast lifespan up	sEH act	sEH inhibitor	Yeast growth inh	Measles CPE	sdo1 growth
COc1ccc(CCNC(=O)CN(C)S(=O)(=O)c2ccc(Br)s2)cc1OC	0	.	.	-32	4	0.53
CCN1C(=O)C(O)(CC(=O)c2ccccn2)c2ccccc21 (stereo not drawn)	-1	23	-26	-37	3	0.47
COCCN1CCn2c(nc3cc(NC(=O)NC4CCCCC4)ccc32)C1	-11	-76	76	-37	1	-0.27
CCc1cccc2c(C(=O)COC(=O)c3ccc([N+](=O)[O-])s3)c[nH]c12	-9	.	.	98*	4	-2.1
COc1ccc2c(c1)c1nnc(SC)nc1n2C	-12	-6	6	90*	16	-2.8
C/C(=N\NC(=O)c1ccccc1)c1ccc(C)c([N+](=O)[O-])c1	-3	.	.	-36	4	0.3
C/C(=N\NC(=O)c1cccc(S(=O)(=O)Nc2ccccc2Cl)c1)c1ccc(-n2ccnc2)cc1	-8	-87	87*	-9	2	0.31
Cn1cc(/C=N/n2cnc3sc4c(c3c2=O)CCCC4)c2ccccc21	-14	-9	9	2	8	-0.44
CCOC(=O)c1c(C)[nH]c(C(=O)C(C)OC(=O)c2cccc(OCc3c(C)noc3C)c2)c1C (stereo not drawn)	0	.	.	-48	77*	-0.53
CCCCn1c(NC(=O)c2ccccc2Cl)c(C#N)c2nc3ccccc3nc21	-11	-5	2	-9	6	-0.98
CC1=NOC(=O)/C1=C/c1ccc(N(C)C)cc1	1	1	0	-24	14	0.86
O=C1N=C(N2CCc3ccccc3C2)S/C1=C\c1cccc(O)c1	-3	.	.	-28	14	-0.38
Oc1cc(-c2ccccc2)c2ccccc2c1	-8	.	.	97*	3	-1.9
COc1cc(=O)n(C)c2ccccc12	-21	11	-10	-13	18	0.62
O=C(OCn1ncc(Cl)c(Cl)c1=O)c1cccc(C(F)(F)F)c1	-13	2	-3	62*	4	-2.7
COc1ccc(Nc2nc(-c3cccc([N+](=O)[O-])c3)nc3ccccc23)cc1	0	.	.	-22	5	-1.9
COc1ccc(S(=O)(=O)N2CCOCC2)cc1NC(=O)COC(=O)C1COc2ccccc2O1 (stereo not drawn)	-2	.	.	-42	3	0.64
O=C(c1ccccc1)c1nn(-c2ccc(Cl)cc2)cc1C(=O)c1cc2ccccc2oc1=O	-8	3	-1	-28	7	-1.1
CCOC(=O)Cc1csc(N)n1	-2	-7	6	-15	4	0.55
Cc1[nH]n(-c2ccccc2)c(=O)c1/C=N/N1C(=O)c2ccc3c4c(ccc(c24)C1=O)CC3	-9	.	.	79*	11	1.3
O=C1CCC/C(=N/NC(=O)C2CCN(S(=O)(=O)c3cccs3)CC2)C1	-1	.	.	-7	7	0.45
Cc1ccc[n+](CC(=O)c2cc3ccccc3oc2=O)c1	36*	15	-12	-26	2	0.78
COc1ccc(C(=O)Nc2nc3c(s2)CCCC3)cc1S(=O)(=O)N1CCCc2ccccc21	-1	.	.	-36	36*	-0.77
COC(=O)C1=C(C(=O)OC)SC(=C2C(=S)C(C)(C)N(C(=O)C(C)C)c3ccccc32)S1	35*	6	-8	-24	2	-1.7
O=C(NCCC1=CCCCC1)c1ccc2c(c1)N(Cc1ccccc1)C(=O)CS2	-4	-82	82*	5	5	-0.28
SMILES	Yeast lifespan up	sEH act	sEH inhibitor	Yeast growth inh	Measles CPE	sdo1 growth
Cc1ccc(Cl)cc1NC(=O)Cn1cccc1	-12	.	.	-31	70*	0.23
CCCCOc1ccc(Cl)cc1CSc1n[nH]c(C)n1	-13	-6	9	11	2	-0.78
O=C(O)C(Cc1ccccc1)N1C(=O)/C(=C/c2ccccc2)SC1=S (stereo not drawn)	33*	.	.	-36	3	0.23
Cc1ccc2nc(N3C(=O)C(O)=C(C(=O)c4ccco4)C3c3cccs3)sc2c1 (stereo not drawn)	61*	0	0	-31	7	1.2
O=[N+]([O-])c1ccc(-c2cc(-c3ccncc3)nc3ccc4ccccc4c23)cc1	2	21	-21	-26	12	-0.29
Cc1ccc(Cn2ccc(=O)c(Cc3c(Cl)cccc3Cl)c2C)cc1	-6	-90	90*	-41	0	-1.8
COc1ccc(C2=NOC(C(=O)NCc3ccccc3)C2)cc1 (stereo not drawn)	-21	3	-4	-32	3	-0.46
O=C(NC1CCCCC1)C1CCN(S(=O)(=O)N2CCCCCC2)CC1	-12	-80	80	-35	4	0.95
OCCCc1nc2n(n1)C(c1ccccc1)C=C(c1ccc(F)cc1)N2 (stereo not drawn)	-7	-12	15	-23	6	0.45
Cc1nn(C)cc1CNC(=O)c1cc2n(n1)C(C(F)(F)F)CC(c1cccs1)N2 (stereo not drawn)	-20	4	-4	-23	20*	1.7
O=C1c2ccccc2C(=O)N1c1ncc(Cc2ccc(Cl)cc2)s1	47*	.	.	-2	5	-0.28
CC(=O)Nc1ccc([N+](=O)[O-])cn1	1	-5	4	-48	5	-0.53
CCC1(c2ccc(F)cc2)NC(=O)N(CC(=O)c2ccc[nH]2)C1=O (stereo not drawn)	-10	16	-13	-48	30*	0.66
Cc1ccc(Cn2nnc3c(=O)[nH]c(C4CCCN(S(=O)(=O)c5ccccc5)C4)nc32)cc1 (stereo not drawn)	-12	-46	43	-7	46*	0.05
CCN(CC)S(=O)(=O)c1cccc(C(=O)NCCc2ccccc2)c1	.	-81	81*	.	.	.
COc1ccc(C2=NN(c3nc(-c4ccccc4)c(CC(=O)O)s3)C(c3ccco3)C2)cc1 (stereo not drawn)	31*	.	.	-13	5	-0.88
CC(=O)NN1C(=O)c2ccc(Oc3cccc([N+](=O)[O-])c3)cc2C1=O	-14	7	-10	-18	5	1.5
Cc1ccc(-n2nnc3c(=O)n(CC(=O)N4CCC(C)CC4)cnc32)cc1	-5	7	-8	43*	9	-0.14
Cc1cc(Cl)c(OCCCN(C)C)c(Br)c1	1	.	.	-23	48*	1.1
Cc1cc(C)cc(NC(=O)C(Nc2ccccc2)c2ccccc2)c1 (stereo not drawn)	-2	.	.	-27	46*	-0.95
O=C1Nc2ccccc2C(O)(C(=O)NCc2ccc3c(c2)OCO3)N1c1ccc(Cl)c(Cl)c1 (stereo not drawn)	-4	3	0	-47	9	0.49
CC(NC(=O)Nc1ccccc1)C(c1cccs1)N1CCOCC1 (stereo not drawn)	-5	-7	7	-27	5	-0.24
O=C(COC(=O)c1ncc(Cl)c(Cl)c1Cl)c1ccc(Cl)s1	-1	.	.	-19	5	0.48
Cc1ccc(C(=O)n2nnc3ccccc32)cc1[N+](=O)[O-]	32*	.	.	-32	6	-0.67
Cc1cc(C)c(N2CCN(S(=O)(=O)N3CCCCCC3)CC2)c(C)c1	-6	-38	39	-68	9	-0.79
CCOC(=O)Cc1c(C)nc2cc(C)nn2c1C	.	-1	4	-17	2	0.82
COc1cccc2sc(Nc3nc(-c4ccccn4)cs3)nc12	-4	3	-1	88*	12	-2.4
